17 compounds from ChEMBL document CHEMBL1132645, “Novel arylpyrazino[2,3-c][1,2,6]thiadiazine 2,2-dioxides as inhibitors of platelet aggregation. 1. Synthesis and pharmacological evaluation” (1999) can be followed below.

Common to all, as to type: functional
The species named for experiment [1] is Oryctolagus cuniculus. Description: Compound was screened for its platelet aggregation induced by adenosine diphosphate in vitro in rabbit. Details: concentration or dose not given beside the values. The essentials:
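Rabbit citrated PRP (male New Zealand white, 2.5–3.5 kg, cardiac puncture), adjusted to 5 × 10⁵ platelets/μL with PPP. Compound in DMSO preincubated 10 min at 37 °C, then ADP 1–2 μM added. Born aggregometry read at 5 min. Single fixed concentration; result is percent inhibition of maximal amplitude against paired vehicle controls.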

Experiment [2] is filed under the species Oryctolagus cuniculus. In words: Compound was screened for its platelet aggregation induced by arachidonic acid in vitro in rabbit. The essentials:
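Rabbit citrated PRP, 5 × 10⁵ platelets/μL, compound preincubated in DMSO 10 min at 37 °C, then arachidonic acid 1 mM. Born aggregometry at 5 min, triplicate for each concentration. Value is EC100, the lowest concentration giving complete inhibition, read from concentration–response data.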

In experiment [3] the test system is Rattus norvegicus. In words: In vivo inhibitory activity after 120 min of 100 mg/kg oral administration induced by I-BOP in rats. The note with it: 2 h. The gist of the method: (§1)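 Male Wistar rats, 200–250 g, fasted overnight, were dosed by oral gavage with compound suspended in 0.25% carboxymethylcellulose in 10% Tween 80 (10 mL/kg). Blood was drawn by cardiac puncture under ether at 30 or 120 min and anticoagulated with heparin 1 U/mL final. PRP was diluted to (4–5) × 10⁵ cells/μL. Agonists: AA 0.4 mM, collagen 1–2 μg/mL, I-BOP 225–250 nM. Percent inhibition read at 5 min; 3–5 determinations, mean ± SEM.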

Experiment [4] relates to Rattus norvegicus. In words: In vivo inhibitory activity after 120 min of 100 mg/kg oral administration induced by arachidonic acid in rats. The note with it: 2 h. The gist of the method: as §1
Experiment [5] relates to Rattus norvegicus. Description: In vivo inhibitory activity after 120 min of 100 mg/kg oral administration induced by collagen in rats. To be noted: 2 h. The gist of the method: as §1
The test system of experiment [6] is Rattus norvegicus. Description: In vivo inhibitory activity after 30 min of 100 mg/kg oral administration induced by I-BOP in rats. The note with it: 0.5 h. The essentials:
as §1

In experiment [7] the test system is Rattus norvegicus. Description: In vivo inhibitory activity after 30 min of 100 mg/kg oral administration induced by arachidonic acid in rats. To be noted: 0.5 h. The essentials: as §1
The test system of experiment [8] is Rattus norvegicus. In words: In vivo inhibitory activity after 30 min of 100 mg/kg oral administration induced by collagen in rats. To be noted: 0.5 h. The essentials:
as §1

For experiment [9], the system named is Rattus norvegicus. Description: In vivo inhibitory activity after 120 min of 25 mg/kg oral administration induced by I-BOP in rats. To be noted: 2 h.
Experiment [10] has as its system Rattus norvegicus. Description: In vivo inhibitory activity after 120 min of 25 mg/kg oral administration induced by arachidonic acid in rats. The note with it: 2 h.
Experiment [11] concerns Rattus norvegicus. In words: In vivo inhibitory activity after 120 min of 25 mg/kg oral administration induced by collagen in rats. To be noted: 2 h.
The species named for experiment [12] is Homo sapiens. In words: Compound was screened for its platelet aggregation induced by collagen in vitro in human platelets at conc 1 mM. The gist of the method:
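Human citrated PRP (blood from consenting volunteers, 3.8% trisodium citrate 9:1; PRP 250g 10 min, PPP 2000g 20 min, room temperature), adjusted to 3 × 10⁵ platelets/μL with PPP. Compounds in DMSO preincubated 10 min at 37 °C. Agonists: AA 1 mM, collagen 1–2 μg/mL, U46619 1.4 μM, I-BOP 225–250 nM. Born turbidimetric aggregometry read 5 min after agonist; inhibition of maximal amplitude versus paired vehicle; 3–4 determinations, mean ± SEM.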

The compound `NC(=O)CN1c2nc(-c3ccccc3)c(-c3ccccc3)nc2C(N)=NS1(=O)=O` registered an Inhibitory response in [1] of 47%. This compound also had an EC100 in experiment [2] of 0.003 mg/mL.
In the same order, the values of `CN1c2nc(-c3ccccn3)c(-c3ccccn3)nc2C(N)=NS1(=O)=O` are 43% and 0.003 mg/mL.
The compound `CN1c2ncc(-c3ccccc3)nc2C(N)=NS1(=O)=O` gave an Inhibitory response in [1] of 43%. This compound registered an EC100 in experiment [2] of 0.0003 mg/mL.
The corresponding values for `CN1c2nc(-c3ccco3)c(-c3ccco3)nc2C(N)=NS1(=O)=O` are 63% and 0.001 mg/mL.
By inhibition in vivo is commonly meant the drop in the measured response relative to a control, in per cent. Turning to `CCN1c2nc(C)c(-c3ccccc3)nc2C(N)=NS1(=O)=O`, in experiment [1], the Inhibitory response came out at 47%. Besides, the EC100 in experiment [2] amounted to 0.001 mg/mL. In addition, the inhibition in vivo at 100 mg/kg in [3] is 50.3%; in [4], 48.8%; in [5] it was 47.2%; in [6], 59.6%; in experiment [7] it was 20%; in experiment [8] it was 93.5%.
Turning to `O=C(O)CCn1c2c(c3ccccc31)CC(NS(=O)(=O)c1ccc(F)cc1)CC2` (stereo not given), the inhibition in vivo at 25 mg/kg in experiment [9] is 72.5%; in [10], 74.2%; in [11], 95.3%.
`CCOC(=O)CN1c2nc(-c3ccccc3)c(-c3ccccc3)nc2C(N)=NS1(=O)=O` registered an Inhibitory response in [1] of 30%. This compound came in with an EC100 in [2] of 0.0001 mg/mL.
`CCN1c2nc(-c3ccccc3)c(Cl)nc2C(N)=NS1(=O)=O`: the Inhibitory response in [1] was determined as 23%. Further, in [2], the EC100 was 0.01 mg/mL.
Compound `CC(C)(C)OC(=O)CN1c2nc(-c3ccccc3)c(-c3ccccc3)nc2C(N)=NS1(=O)=O` registered an Inhibitory response in [1] of 32%. For the same compound, the EC100 in experiment [2] turned out to be 0.001 mg/mL.
For `CCN1c2nc(-c3ccccc3)c(-c3ccccc3)nc2C(N)=NS1(=O)=O`, the Inhibitory response in experiment [1] came out at 46%. Also, the EC100 in experiment [2] came to 0.0003 mg/mL. Also, the inhibition in vivo at 100 mg/kg in experiment [3] was determined as 30%; in experiment [4], 1%; in [5], 26.3%; in experiment [6] it was 100%; in experiment [7] it was 6.5%; in experiment [8] it was 82.6%.
In experiment [1], `NC1=NS(=O)(=O)N(Cc2ccccc2)c2nc(-c3ccccc3)c(-c3ccccc3)nc21` registered an Inhibitory response of 30%. The compound further displayed an EC100 in experiment [2] of 0.003 mg/mL.
Compound `CCOC(=O)CN1c2nc(-c3ccccc3)c(Br)nc2C(N)=NS1(=O)=O` returned an Inhibitory response in experiment [1] of 36%. The compound further yielded an EC100 in [2] of 0.01 mg/mL.
`CCN1c2nc(-c3cccs3)c(-c3cccs3)nc2C(N)=NS1(=O)=O`: the Inhibitory response in experiment [1] is recorded as 43%. The same compound yielded an EC100 in experiment [2] of 0.003 mg/mL.
Take `CCN1c2nc(-c3ccccc3)c(C)nc2C(N)=NS1(=O)=O`: the Inhibitory response in experiment [1] stood at 59%. In addition, the EC100 in experiment [2] was 0.001 mg/mL.
`Nc1ncnc2c1ncn2[C@@H]1O[C@H](CO)[C@@H](O)[C@H]1O` [ADENOSINE] yielded an Inhibitory response in experiment [1] of 64%.
In general, inhibition refers to how much of the control response was suppressed. In the case of `CC(=O)Oc1ccccc1C(=O)O` [ASPIRIN], the inhibition at 1000 µM in experiment [12] is 94%. The compound further returned an EC100 in [2] of 0.0025 mg/mL. Moreover, the values for the inhibition in vivo at 100 mg/kg in experiment [3], in experiment [4] and in experiment [5] were 0.9%, 93.8% and 84.6%, respectively.
On to `Clc1ccccc1CN1CCc2sccc2C1` [TICLOPIDINE], for which the inhibition in vivo at 100 mg/kg in [3] came out at 57.1%; in experiment [4], 0.9%; in [5] it was 98.7%.
